Measurements reported in ChEMBL document CHEMBL1148550, “4-Phenyl-4-[1H-imidazol-2-yl]-piperidine derivatives, a novel class of selective delta-opioid agonists” (Bioorg Med Chem Lett, 2006).

Columns and labels:
[1] = target: T1, Delta-type opioid receptor (Homo sapiens, UniProt P41143); assay: Displacement of [3H]DPDPE from cloned human delta opioid receptor
Method in brief: (§1)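 Radioligand competition binding at cloned human receptors: [³H]DAMGO for mu, [³H]DPDPE for delta, [³H]U69593 for kappa. Ki is the concentration giving half-maximal inhibition of tracer binding.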

Mu-type opioid receptor = Mu-type opioid receptor (Homo sapiens, UniProt P35372); assay: Displacement of [3H]DAMGO from cloned human mu opioid receptor; method in brief: as §1
Sequence of Mu-type opioid receptor (P35372 whole entry): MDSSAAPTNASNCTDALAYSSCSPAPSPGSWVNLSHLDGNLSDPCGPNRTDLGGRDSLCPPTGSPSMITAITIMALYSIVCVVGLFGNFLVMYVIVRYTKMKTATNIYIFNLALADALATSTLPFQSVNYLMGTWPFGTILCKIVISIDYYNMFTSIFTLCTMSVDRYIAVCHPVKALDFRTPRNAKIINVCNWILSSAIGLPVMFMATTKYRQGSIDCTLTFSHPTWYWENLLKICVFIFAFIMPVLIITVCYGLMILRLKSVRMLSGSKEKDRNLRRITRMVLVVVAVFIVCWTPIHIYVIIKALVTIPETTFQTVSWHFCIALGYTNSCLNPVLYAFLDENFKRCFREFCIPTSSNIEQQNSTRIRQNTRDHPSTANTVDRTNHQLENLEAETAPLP

[2] = target: Kappa-type opioid receptor (Homo sapiens, UniProt P41145); assay: Displacement of [3H]U-69593 from cloned human kappa opioid receptor; method in brief: as §1
Sequence of Kappa-type opioid receptor (P41145 whole entry): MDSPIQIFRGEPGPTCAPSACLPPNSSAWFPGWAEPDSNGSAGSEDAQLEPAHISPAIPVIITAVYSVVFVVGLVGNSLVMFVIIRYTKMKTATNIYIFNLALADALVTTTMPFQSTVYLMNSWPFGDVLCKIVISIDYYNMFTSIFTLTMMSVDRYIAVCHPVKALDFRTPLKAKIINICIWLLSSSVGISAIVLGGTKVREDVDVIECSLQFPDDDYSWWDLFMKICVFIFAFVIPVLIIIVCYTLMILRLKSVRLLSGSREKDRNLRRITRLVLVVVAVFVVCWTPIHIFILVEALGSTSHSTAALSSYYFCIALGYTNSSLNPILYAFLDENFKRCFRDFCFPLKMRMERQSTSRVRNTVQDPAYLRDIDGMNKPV

[3] = target: Opioid receptors; mu & delta (Homo sapiens) (UniProt P41143+P35372); assay: Selectivity for cloned human mu opioid receptor over delta opioid receptor; type: protein assay
Sequence of Opioid receptors; mu & delta (Homo sapiens) (P35372 whole entry, looked up): as the sequence (P35372 whole entry) above
Sequence of Opioid receptors; mu & delta (Homo sapiens) (P41143 whole entry, looked up): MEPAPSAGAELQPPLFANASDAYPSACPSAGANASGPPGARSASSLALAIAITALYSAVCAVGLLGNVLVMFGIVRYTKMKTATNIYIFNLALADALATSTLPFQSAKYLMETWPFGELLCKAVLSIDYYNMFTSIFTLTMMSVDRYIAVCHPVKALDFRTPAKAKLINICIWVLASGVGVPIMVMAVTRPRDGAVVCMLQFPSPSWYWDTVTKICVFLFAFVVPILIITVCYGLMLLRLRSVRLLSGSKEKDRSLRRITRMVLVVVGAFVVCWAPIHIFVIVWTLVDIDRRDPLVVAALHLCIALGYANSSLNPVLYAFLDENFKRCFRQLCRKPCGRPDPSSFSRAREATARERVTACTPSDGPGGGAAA

[4] = target: Opioid receptors; delta & kappa (Homo sapiens) (UniProt P41145+P41143); assay: Selectivity for cloned human kappa opioid receptor over delta opioid receptor; type: protein assay
Sequence of Opioid receptors; delta & kappa (Homo sapiens) (P41143 whole entry, looked up): as above
Sequence of Opioid receptors; delta & kappa (Homo sapiens) (P41145 whole entry, looked up): as the sequence (P41145 whole entry) above

[5] = target: T1, Delta-type opioid receptor; assay: Agonist potency assessed by [35S]GTP-gammaS binding assay in C6 Glioma cells expressing cloned human delta opioid receptor; type: functional, cell-based
Method in brief: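 Membranes expressing human δ-opioid receptors; agonism read as percent stimulation of [³⁵S]GTPγS binding against log molar ligand concentration. pEC₅₀ derived from three-parameter logistic curve fits.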

T1 sequence (P41143 whole entry): as the sequence (P41143 whole entry, looked up) above

`c1ccc(Cn2ccnc2C2(c3ccccc3)CCN(c3nccs3)CC2)cc1` gave a Ki [1] of 79 nM, a Ki (Mu-type opioid receptor) greater than 4650 nM and a Ki [2] of 2530 nM. It also gave a Ratio Ki [3] greater than 58, a Ratio Ki [4] of 32 and an EC50 [5] of 98 nM.

Work on `COc1cccc(Cn2ccnc2C2(c3ccccc3)CCN(C(=O)Nc3ccccc3)CC2)c1` yielded a Ki [1] of 217 nM, a Ki (Mu-type opioid receptor) of 3250 nM and a Ki [2] of 2060 nM. The Ratio Ki [3] was 15 and the Ratio Ki [4] was 9.

For `O=C(Nc1ccccc1)N1CCC(c2ccccc2)(c2ncc[nH]2)CC1`, the Ki [1] was greater than 465 nM, the Ki (Mu-type opioid receptor) was greater than 465 nM and the Ki [2] was greater than 4650 nM.

`NS(=O)(=O)N1CCC(c2ccccc2)(c2nccn2Cc2ccccc2)CC1` was tested, and the Ki [1] was 106 nM, the Ki (Mu-type opioid receptor) was greater than 4650 nM and the Ki [2] was greater than 4650 nM. For the same compound, the Ratio Ki [3] was greater than 44 and the Ratio Ki [4] was greater than 44.

For `O=C(Nc1ccccc1)N1CCC(c2ccccc2)(c2nccn2Cc2ccccc2)CC1`, the Ki [1] was 81 nM, the Ki (Mu-type opioid receptor) was greater than 465 nM and the Ki [2] was 126 nM. It also gave a Ratio Ki [3] greater than 5.7, a Ratio Ki [4] of 1.6 and an EC50 [5] of 1480 nM.

`O=C(Nc1ccc(F)cc1)N1CCC(c2ccccc2)(c2nccn2Cc2ccccc2)CC1` gave a Ki [1] of 97 nM, a Ki (Mu-type opioid receptor) of 1210 nM and a Ki [2] of 148 nM. The Ratio Ki [3] was 12 and the Ratio Ki [4] was 1.5.

Work on `O=C(Nc1ccccc1)N1CCC(c2ccccc2)(c2nccn2C(=O)c2ccccc2)CC1` yielded a Ki [1] of 3700 nM, a Ki (Mu-type opioid receptor) greater than 4650 nM and a Ki [2] of 1190 nM. It also gave a Ratio Ki [3] greater than 1.2 and a Ratio Ki [4] of 0.32.

Work on `CN1CCN(C(=O)N2CCC(c3ccccc3)(c3nccn3Cc3ccccc3)CC2)CC1` yielded a Ki [1] of 161 nM, a Ki (Mu-type opioid receptor) greater than 4650 nM and a Ki [2] of 858 nM. For the same compound, the Ratio Ki [3] was greater than 29 and the Ratio Ki [4] was 5.3.

`COc1cccc(NC(=O)N2CCC(c3ccccc3)(c3nccn3Cc3ccccc3)CC2)c1` was tested, and the Ki (Mu-type opioid receptor) was 1380 nM and the Ki [2] was 152 nM.

`O=C(Nc1ccccc1)N1CCC(c2ccccc2)(c2nccn2Cc2ccccc2F)CC1` was tested, and the Ki (Mu-type opioid receptor) was 428 nM and the Ki [2] was 116 nM.

For `NC(=O)N1CCC(c2ccccc2)(c2nccn2Cc2ccccc2)CC1`, the Ki [1] was 99 nM, the Ki (Mu-type opioid receptor) was greater than 4650 nM and the Ki [2] was 334 nM. For the same compound, the Ratio Ki [3] was greater than 51 and the Ratio Ki [4] was 3.4.

`O=C(Nc1cccc(F)c1)N1CCC(c2ccccc2)(c2nccn2Cc2ccccc2)CC1` gave a Ki (Mu-type opioid receptor) greater than 4650 nM and a Ki [2] greater than 4650 nM.

`CN(C(=O)N1CCC(c2ccccc2)(c2nccn2Cc2ccccc2)CC1)c1ccccc1` was tested, and the Ki (Mu-type opioid receptor) was greater than 4650 nM and the Ki [2] was 397 nM.

Compound `Cn1c(N2CCC(c3ccccc3)(c3nccn3Cc3ccccc3)CC2)nc2ccccc21` has a Ki [1] of 138 nM, a Ki (Mu-type opioid receptor) of 235 nM and a Ki [2] of 40 nM. The Ratio Ki [3] was 1.7 and the Ratio Ki [4] was 0.29.

`CCNC(=O)N1CCC(c2ccccc2)(c2nccn2Cc2ccccc2)CC1` was tested, and the Ki (Mu-type opioid receptor) was greater than 4650 nM and the Ki [2] was 242 nM.

With `CC(c1ccccc1)n1ccnc1C1(c2ccccc2)CCN(C(=O)Nc2ccccc2)CC1` (configuration not stated) the Ki (Mu-type opioid receptor) was 497 nM and the Ki [2] was greater than 465 nM.

For `O=C(Nc1ccccc1F)N1CCC(c2ccccc2)(c2nccn2Cc2ccccc2)CC1`, the Ki (Mu-type opioid receptor) was 2520 nM and the Ki [2] was 318 nM.

Compound `O=C(Nc1ccccc1)N1CCC(c2ccccc2)(c2nccn2Cc2ccc(F)cc2)CC1` has a Ki [1] of 203 nM, a Ki (Mu-type opioid receptor) greater than 4650 nM and a Ki [2] of 2160 nM. For the same compound, the Ratio Ki [3] was greater than 23 and the Ratio Ki [4] was 11.

With `O=S(=O)(Nc1ccccc1)N1CCC(c2ccccc2)(c2nccn2Cc2ccccc2)CC1` the Ki [1] was 3.2 nM, the Ki (Mu-type opioid receptor) was 980 nM and the EC50 [5] was 832 nM.

`c1ccc(Cn2ccnc2C2(c3ccccc3)CCN(c3ncccn3)CC2)cc1` gave a Ki [1] of 18 nM, a Ki (Mu-type opioid receptor) greater than 4650 nM and a Ki [2] of 505 nM. For the same compound, the Ratio Ki [3] was greater than 258, the Ratio Ki [4] was 28 and the EC50 [5] was 14 nM.

In the case of `O=C(Nc1ccccc1)N1CCC(c2ccccc2)(c2nccn2Cc2ccccn2)CC1`, the Ki [1] is reported as 3070 nM, the Ki (Mu-type opioid receptor) is reported as 1420 nM and the Ki [2] is reported as 46 nM. For the same compound, the Ratio Ki [3] was 0.46 and the Ratio Ki [4] was 0.015.

In the case of `COc1ccc(NC(=O)N2CCC(c3ccccc3)(c3nccn3Cc3ccccc3)CC2)cc1`, the Ki [1] is reported as 44 nM, the Ki (Mu-type opioid receptor) is reported as greater than 465 nM and the Ratio Ki [3] is reported as greater than 10.

`CS(=O)(=O)N1CCC(c2ccccc2)(c2nccn2Cc2ccccc2)CC1` was tested, and the Ki [1] was 46 nM, the Ki (Mu-type opioid receptor) was greater than 4650 nM and the Ki [2] was 2010 nM. The Ratio Ki [3] was greater than 101 and the Ratio Ki [4] was 44.

`O=C(Nc1ccccc1)N1CCC(c2ccccc2)(c2nccn2Cc2cccc(F)c2)CC1` showed a Ki [1] of 128 nM, a Ki (Mu-type opioid receptor) greater than 4650 nM and a Ki [2] of 1880 nM. It also gave a Ratio Ki [3] greater than 36 and a Ratio Ki [4] of 15.

`c1ccc(Cn2ccnc2C2(c3ccccc3)CCN(c3nc4ccccc4s3)CC2)cc1` gave a Ki [1] of 73 nM, a Ki (Mu-type opioid receptor) greater than 4650 nM and a Ratio Ki [3] greater than 63. The EC50 [5] was 26 nM.

`COc1ccccc1NC(=O)N1CCC(c2ccccc2)(c2nccn2Cc2ccccc2)CC1` was tested, and the Ki (Mu-type opioid receptor) was greater than 4650 nM and the Ki [2] was 782 nM.
